Published values of several laboratories.
Lines come from different studies, so protocols differ.
Target: Beta-adrenergic receptor kinase 1 (GRK2, Homo sapiens, UniProt P25098)
Residues used in one study (P25098 1-689): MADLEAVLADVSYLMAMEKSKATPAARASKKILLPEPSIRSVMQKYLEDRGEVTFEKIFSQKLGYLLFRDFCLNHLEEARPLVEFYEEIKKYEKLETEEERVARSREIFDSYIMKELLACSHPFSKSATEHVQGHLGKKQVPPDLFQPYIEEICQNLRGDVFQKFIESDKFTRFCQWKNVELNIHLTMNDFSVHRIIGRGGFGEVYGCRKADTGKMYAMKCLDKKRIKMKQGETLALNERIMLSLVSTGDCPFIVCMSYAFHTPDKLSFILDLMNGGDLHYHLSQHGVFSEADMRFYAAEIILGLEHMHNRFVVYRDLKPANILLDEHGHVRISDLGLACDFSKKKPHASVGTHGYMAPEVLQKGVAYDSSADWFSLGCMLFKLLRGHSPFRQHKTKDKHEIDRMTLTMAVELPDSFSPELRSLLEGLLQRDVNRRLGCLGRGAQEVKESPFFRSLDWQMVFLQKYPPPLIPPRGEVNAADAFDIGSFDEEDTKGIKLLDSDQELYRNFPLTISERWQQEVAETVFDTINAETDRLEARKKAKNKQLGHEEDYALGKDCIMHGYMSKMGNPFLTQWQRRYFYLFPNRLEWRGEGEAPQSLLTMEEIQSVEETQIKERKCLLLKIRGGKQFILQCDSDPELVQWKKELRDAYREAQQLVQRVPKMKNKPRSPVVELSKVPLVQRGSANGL

SMILES | assay | setting | remaining binding [%]
Nc1ncc2c(n1)-c1c([nH]c3ccc(C#CC4CC4)cc13)CCCC2 | binding, competition with immobilised ligand | 1 µM | 87
CNCc1ccccc1-c1csc([C@@H](C)Nc2nc(C)nc3cc(OC)c(OC)cc23)c1 | cell-free assay, competition with immobilised ligand | 1 µM | 86
CN(C)c1nccc(-c2cnc3ncccn23)n1 | binding, competition with immobilised ligand | 1 µM | 92
CCCCN(CCCC)C(=O)CN1C[C@H](c2cc(OC)c3c(c2)OCO3)[C@@H](C(=O)O)[C@@H]1CC(C)(C)CCC | cell-free assay, competition with immobilised ligand | 1 µM | 71.8
CN(c1nccc(-c2cnn3ncccc23)n1)C1CC1 | binding | 1 µM | 64
O=C(Nc1c[nH]nc1C(=O)NC1CCNCC1)c1cc(F)cc(F)c1 | binding, competition with immobilised ligand | 1 µM | 100
Cc1nc(C2CCN(C(=O)c3ccc(OC(F)(F)F)cc3N)CC2)c2ncc(N3CCN(C)CC3)cc2n1 | cell-free assay, competition with immobilised ligand | 1 µM | 92
CNC(=O)[C@@H]1CC[C@@H](n2c(-c3ccc4cnccc4c3)nc3ccc(C(=O)NCc4cccc(C(N)=O)c4)cc32)C1 | binding, competition with immobilised ligand | 1 µM | 92
COc1ccc2c(c1)O[C@H](c1ccc(OC)c(OC)c1)C[C@@H]2NC(=O)C1(c2ccc3c(c2)OC(F)(F)O3)CC1 | cell-free assay, competition with immobilised ligand | 1 µM | 84
O=C(c1ccc(Nc2nccc(-c3cc4ccccc4s3)n2)cc1)N1CCC(N2CCCC2)CC1 | binding, competition with immobilised ligand | 1 µM | 100
C[C@@H]1CCN(c2nccc(-c3cnn4ncccc34)n2)C1 | binding, competition with immobilised ligand | 1 µM | 57
Cc1nc(Cc2cccc(C(F)(F)F)c2)sc1-c1ccc(C(N)=O)nc1 | cell-free assay, competition with immobilised ligand | 1 µM | 100
c1cncc(-c2cccc(Nc3nccc(NC4CCCCC4)n3)c2)c1 | binding, competition with immobilised ligand | 10 µM | 100
Cc1c(NC(=O)c2cc(C(N)=O)nc3cc(F)ccc23)c(C(F)(F)F)nn1Cc1ccc(C(C)(C)C)cc1 | cell-free assay, competition with immobilised ligand | 1 µM | 100
CN(CCCC(F)(F)F)c1nccc(-c2cnn3ncccc23)n1 | binding, competition with immobilised ligand | 1 µM | 61
O=C(NCCCN1CCOCC1)c1ccc(Nc2ncc(Cl)c(-c3ccc(Cl)s3)n2)cc1 | binding, competition with immobilised ligand | 1 µM | 91
COc1ccnn2ncc(-c3ccnc(N(C)C)n3)c12 | binding | 1 µM | 100
O=C(c1ccc(Nc2ncc(Cl)c(-c3ccc(Cl)s3)n2)cc1)N1CCC(N2CCCC2)CC1 | binding, competition with immobilised ligand | 1 µM | 98
COc1cnc(Nc2cccc(S(N)(=O)=O)c2)nc1N1CCN(c2ccccc2)C(=O)C1 | binding, competition with immobilised ligand | 1 µM | 68
N[C@@H]1CCN(c2nccc(-c3cnn4ncccc34)n2)C1 | binding | 1 µM | 82
